Source: ChEMBL document CHEMBL1127618, “A novel nonpeptide HIV-1 protease inhibitor: elucidation of the binding mode and its application in the design of related analogs” (J Med Chem, 1994)

The compounds below were run against Human immunodeficiency virus type 1 protease (Human immunodeficiency virus 1, UniProt Q72874) (assay: Inhibition of HIV-1 protease).
Procedure, shortened: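 HIV-1 protease at 6.0 nM final added to inhibitor plus 40 μM undecapeptide substrate H-His-Lys-Ala-Arg-Val-Leu-(p-NO2)Phe-Glu-Ala-Nle-Ser-NH2, 1.0% DMSO, in 80 mM NaOAc, 160 mM NaCl, 1.0 mM EDTA, 1.0 mM DTT, 0.1% PEG 8000, pH 4.7, 37 °C. Inhibitor at […]. After 5 min, quenched with 2% TFA. Substrate and product resolved by reversed-phase HPLC (A220). % control from % conversion gives IC50.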

SMILES	IC50 [µM]
O=c1oc2ccccc2c(O)c1CCCOc1cccc([N+](=O)[O-])c1	4
O=c1oc2ccccc2c(O)c1CCCOCc1ccccc1	38
O=c1oc2ccccc2c(O)c1CCCOc1ccccc1	2.3
O=c1c(CCCOc2cccc(CO)c2)c(O)oc2ccccc12	2.3
O=c1c(CCCO)c(O)oc2ccccc12	86
O=c1oc2ccccc2c(O)c1CCOCc1ccccc1	4
O=c1oc2ccccc2c(O)c1CCCOC1CCCCC1	32
O=c1oc2ccccc2c(O)c1SCCOc1ccccc1	24
O=c1oc2ccccc2c(O)c1CCCSc1ccccc1	26
COc1ccccc1CCCCc1c(O)oc2cc(OCc3ccccc3)ccc2c1=O	> 100
O=c1oc2ccccc2c(O)c1CCCN(c1ccccc1)c1ccc(F)cc1	5.5
Nc1cccc(OCCCc2c(O)oc3ccccc3c2=O)c1	6.4
O=c1oc2ccccc2c(O)c1CCCOc1cccc(Cl)c1	1.4
COc1ccc(CCCCc2c(O)oc3ccccc3c2=O)cc1	> 100
COc1ccc2c(O)c(CCCCc3ccccc3OC)c(=O)oc2c1	3.3
O=C(O)c1cccc(OCCCc2c(O)oc3ccccc3c2=O)c1	7
O=c1oc2ccccc2c(O)c1CCCN(Cc1ccccc1)c1ccccc1	13
O=c1oc2ccccc2c(O)c1CCCCc1ccccc1	110
O=c1[nH]c2ccccc2c(O)c1CCCOc1ccccc1	> 200
COc1ccccc1CCCCc1c(O)oc2ccccc2c1=O	1.7
COc1ccccc1OCCCc1c(O)oc2ccccc2c1=O	44
O=c1c(CC/C(=N/O)c2ccccc2)c(O)oc2ccccc12	71
O=c1oc2ccccc2c(O)c1CCCCOc1ccccc1	> 100
CCOC(=O)c1cccc(OCCCc2c(O)oc3ccccc3c2=O)c1	1.4
COc1ccccc1CCCCc1c(O)c2ccc(O)cc2oc1=O	0.52
N#Cc1cccc(OCCCc2c(O)c3ccccc3oc2=O)c1	0.67
O=C(CCc1c(O)c2ccccc2oc1=O)c1ccccc1	90
NC(=O)c1cccc(OCCCc2c(O)oc3ccccc3c2=O)c1	3.9
O=c1oc2ccccc2c(O)c1CCOc1ccccc1	53
